DENV2 CPE = inhibitors of DENV2 cytopathic effect, primary screen, cell-based, plate reader, single concentration. DENV2-infected cells, cytopathic effect rescue. CPE inhibition, % at 9.99 µM. 350,000 tested, 1.7% active. AID 651640, 2012; in the data active means CPE inhibition above about 20%, passing the limit was not always enough; inconclusive means no clear call, values can overlap the other calls; tested in BHK-21 cells
PGC1a acetyl inh = inhibitors of PGC1a acetylation signal, primary screen, cell-based, U2OS, AlphaScreen, inhibitor mode; inhibition, % at 15.6 µM; AlphaScreen anti-acetyl-lysine; with virally co-expressed GCN5 acetyltransferase; 350,000 tested, 0.17% active;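 active means every replicate shows inhibition of at least 40%; inconclusive means mean inhibition at least 40% but some replicate below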
CFTR F508del cor = F508del CFTR correction, initial screen, CFBE line, single point. CFBE cells, YFP halide quenching; stimulated with forskolin plus potentiator P3; % fluorescence drop versus neutral controls. activity (quench increase), % at 7.58 µM. 350,000 tested, 0.36% active. AID 720511, 2013;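 active means mean added fluorescence quench of at least 8% versus neutral control, with both replicates also reaching 8%; inconclusive means only one of the mean or replicate conditions met; inactive means mean below 8% and not both replicates reaching 8%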;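 further: cells transiently co-express mutant CFTR-F508del with the halide-sensitive YFP; corrector assay measuring rescue of mutant channel to the surface after 24 h compound exposure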
XiGFP reactiv = activators of inactive X chromosome reactivation, primary screen, imaging, XiGFP fibroblasts, GFP high-content imaging, set 2. XiGFP mouse fibroblasts, % GFP-positive cells imaging, 3 d; cells co-treated with 5-aza-dC sensitizer; scaled so ellipticine positive control = 100%. activation, % at 7.58 µM. 360,000 tested, 0.055% active. AID 743238, 2013;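 active means mean normalized replicate activation at least 10% and every replicate at or above 10%; inconclusive means only one of the two criteria met; inactive means mean below 10% and not all replicates reach 10%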
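Assay system – SV40-immortalized XiGFP fibroblast cells, line 68-5-11 · Buffer or medium – DMEM supplemented with 5-aza-dC as sensitizing agent · Dosing – one concentration, pinned · Benchmarks – positive control ellipticine, 6 µM final · Times – 3 days compound exposure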
Cneo AK release = Cryptococcus neoformans cell lysis inducers, primary screen, AK release luminescence, single concentration; C. neoformans lysis, adenylate kinase release luminescence, 4 h; normalised: neutral wells 0, clomiphene wells 100; lysis activity, % at 15 µM; 360,000 tested, 0.2% active; AID 651654, 2012;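 active means mean lysis activity across replicates of at least 80%, whatever share of replicates individually reach that level; inactive means mean lysis activity below 80%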
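Assay system: C. neoformans cells. Amount: yeast cell density of 5 × 10^6 cells/mL. Technique: AK luminescence. Buffer or medium: YPD. Times: static 4 h at 37 °C with compound, 1 h detection. Dosing: single-point compound dose. Read-out: lysis from increased AK signal.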
FN deposit inh = inhibitors of fibronectin matrix deposition, primary screen, AH1F cells, Alexa488-fibronectin fluorescence, plate reader | AH1F fibroblasts, overnight | inhibition, % at 12.6 µM | 350,000 tested, 0.086% active | AID 743247, 2014;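 active means mean inhibition across replicates of 30% or more, regardless of how many single replicates reach that level; inconclusive means mean under 30% yet at least half of replicates reach 30%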
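Schedule: 1 h cell adhesion before compound, then overnight fibronectin incubation; test system: AH1F fibroblast monolayer depositing Alexa488-labelled fibronectin into matrix; quantity: 10000 AH1F cells per well; probe or stimulus: fluorescent fibronectin at 24 nM final; signal: fluorescence, ex 485 nm, em 525 nm; evaluation: percent inhibition as loss of matrix-bound fibronectin fluorescence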
Each line names hits and unclear results; the compound was inactive in the other large screens; ! = a repeat was not active. Rows were chosen to be rich in hits. Some 1.9% of all compounds tested hit in one or more screens of this group.

O=C(Nc1ccccc1F)N1CC(=O)N2[C@@H](CO)[C@H](c3ccc(C#Cc4ccc(F)cc4)cc3)[C@@H]2C1	none (no result: Cneo AK release, FN deposit inh)
O=C(Nc1ccc(O)cc1)c1ccc2c(c1)C(=O)N(Cc1cccnc1)C2=O	DENV2 CPE 22.4
Cc1cc(C)cc(C(=O)NC(CC(N)=O)c2ccc(N3CCC(Br)CC3)c([N+](=O)[O-])c2)c1 (configuration not stated)	DENV2 CPE inconclusive
CCNC(=O)C[C@@H]1CC[C@@H]2[C@H](COC[C@@H](O)CN2C(=O)Nc2ccc3c(c2)OCO3)O1	none
O=C1NC[C@H](c2ccccc2)OC(=O)[C@@H](Cc2ccc(F)cc2)CC/C=C/C[C@@H]1CC(=O)N(CCO)Cc1ccccc1	DENV2 CPE 47
COc1cc(OC)c(N(C)C(=O)c2cn(C)c(=O)c3cc(OC)c(OC)cc23)cc1Cl	Cneo AK release 126.6
C[C@@H]1CCCCO[C@@H](CN(C)Cc2ccc(C(F)(F)F)cc2)[C@@H](C)CN([C@H](C)CO)C(=O)c2cc(NC(=O)c3ccccc3)ccc2O1	DENV2 CPE 25 (no result: FN deposit inh)
COc1ccc(S(=O)(=O)Nc2ccc3c(c2)CC(=O)N([C@@H](C)CO)C[C@H](C)[C@H](CN(C)S(=O)(=O)c2ccc(Cl)cc2)O3)cc1	none (no result: FN deposit inh)
Cc1ccc(NC2C(=O)NC(=O)NC2=O)cc1	DENV2 CPE 36
Cc1cc(OCC(=O)NNC(=O)c2cnccn2)cc(C)c1Cl	PGC1a acetyl inh 85 (no result: FN deposit inh)
C#Cc1ccc([C@H]2C=C(C(=O)OCC=C)O[C@@H](OCC)[C@@H]2CCCO)cc1	DENV2 CPE 49!
Cc1ccc(S(=O)(=O)Nc2ccc3c(c2)CC(=O)N([C@@H](C)CO)C[C@@H](C)[C@H](CN(C)C(=O)NC(C)C)O3)cc1	none (no result: FN deposit inh)
O=C(Cc1ccsc1)OCC(=O)c1ccccc1	CFTR F508del cor 14
CO[C@@H](CN(C)S(=O)(=O)c1cn(C)cn1)[C@@H](C)CN(C(=O)Nc1ccc(F)cc1)[C@@H](C)CO	DENV2 CPE 23
CO[C@H]1CN(C)C(=O)c2cc(NC(=O)C3CC3)ccc2OC[C@H](C)N(Cc2nccs2)C[C@H]1C	none
CCCC#Cc1ccc2c(c1)O[C@H](CN(C)CCC)[C@H](C)CN([C@@H](C)CO)S2(=O)=O	Cneo AK release 103 (no result: FN deposit inh)
CCOc1ccc(N(CC(=O)NC2CCCCC2)C(=O)CNC(=O)c2cccs2)cc1	DENV2 CPE 33
COc1ccc(NC(=O)N[C@H]2CC[C@H](CCn3cc(-c4ccccc4F)nn3)O[C@@H]2CO)cc1	PGC1a acetyl inh 69 (no result: FN deposit inh)
C[C@H]1CCCCO[C@H](CN(C)S(=O)(=O)c2ccccc2)[C@@H](C)CN([C@@H](C)CO)C(=O)c2cc(NC(=O)Nc3ccc4c(c3)OCO4)ccc2O1	DENV2 CPE 61
CCCC#Cc1ccc([C@@H]2[C@@H](CO)N3CCCCN(Cc4cncnc4)C[C@H]23)cc1	none (no result: DENV2 CPE, FN deposit inh)
CC(=O)OCc1ccc(C2=CC(=O)CC(C)(C)C2=O)cc1	none (no result: PGC1a acetyl inh)
O=C1CCCc2ccccc2N1Cc1ccc(Cl)cc1Cl	PGC1a acetyl inh 56.0 (no result: DENV2 CPE, CFTR F508del cor, XiGFP reactiv, Cneo AK release, FN deposit inh)
CCCNC(=O)N1[C@H](CO)[C@H](c2ccccc2)C12CN(C(=O)c1cccnc1)C2	none (no result: Cneo AK release, FN deposit inh)
O=C(O)c1ccc(CNC(=O)C2CCCN2C(=O)OCc2ccccc2)cc1 (configuration not stated)	DENV2 CPE 25 (no result: PGC1a acetyl inh)
CN(C)CC(=O)Nc1ccc2c(c1)[C@H]1C[C@H](CC(=O)NCc3cccnc3)O[C@@H](CO)[C@H]1O2	none
COCC1COS(=O)(=O)NC1(C)C (configuration not stated)	DENV2 CPE 20.3
COc1ccc(/C=C(/C#N)C(=O)NC2CCCCC2)cc1Br	none (no result: DENV2 CPE, CFTR F508del cor, XiGFP reactiv)
CCOC(=O)[C@H]1[C@H]2COc3ccccc3[C@@H]2N2C(=O)c3cc(C)ccc3NC(=O)[C@@]12C	none
Cc1noc(C)c1NC(=O)N(C)C[C@H]1Oc2ccc(NC(=O)NC3CCCCC3)cc2CC(=O)N([C@H](C)CO)C[C@@H]1C	none (no result: FN deposit inh)
Cc1ccc(NC(=O)c2ccc3c(c2)CCN3S(C)(=O)=O)cc1	DENV2 CPE 30 (no result: PGC1a acetyl inh, CFTR F508del cor)
COc1cc(CCCN2C(=S)NC[C@@H]2c2ccccc2)cc(OC)c1OC	DENV2 CPE 25
CC(C)NC(=O)N(C)C[C@H]1Oc2c(NC(=O)C3CC3)cccc2C(=O)N([C@@H](C)CO)C[C@H]1C	none
NC(=O)C1CCN(c2nc3ccccc3nc2NS(=O)(=O)c2ccc(Br)cc2)CC1	none
CCOc1ccc(C)cc1S(=O)(=O)n1cnc2ccccc21	CFTR F508del cor 9.9
Cc1noc(C)c1S(=O)(=O)Nc1ccc2c(c1)CC(=O)N([C@H](C)CO)C[C@H](C)[C@H](CN(C)C(=O)Nc1ccc(C(F)(F)F)cc1)O2	none
C[C@@H]1CCCCO[C@H](CN(C)Cc2ccccc2)[C@H](C)CN([C@H](C)CO)C(=O)c2cc(NC(=O)CCC(F)(F)F)ccc2O1	DENV2 CPE 37
CC(C)NC(=O)Nc1ccc2c(c1)C(=O)N([C@@H](C)CO)C[C@@H](C)[C@H](CN(C)CC1CCCCC1)OCCCC[C@@H](C)O2	none
COc1ccc(C(CC(=O)Nc2ccccn2)N2Cc3ccccc3C2=O)cc1 (configuration not stated)	PGC1a acetyl inh 76
Cc1ccc(C(=O)NCC(=O)NCC(c2cccs2)N2CCOCC2)cc1 (configuration not stated)	none
O=[N+]([O-])c1ccccc1S(=O)(=O)Nc1cccc(-c2ccc3nncn3n2)c1	DENV2 CPE 65 (no result: FN deposit inh)
C/C(=N\NC(=O)c1c(Cl)c(C)nn1C)c1ccc(NC(=O)C2CCC2)cc1	CFTR F508del cor 11
CO[C@@H]1CN(C)C(=O)c2cc(NC(=O)C3CCCC3)ccc2OC[C@H](C)N(C(=O)CC2CC2)C[C@H]1C	none (no result: FN deposit inh)
Cc1cc(=O)oc2cc(OCCSCCN3CCCC3)ccc12	DENV2 CPE 37
C[C@@H]1CN([C@@H](C)CO)S(=O)(=O)c2ccc(-c3ccc(C(=O)N(C)C)cc3)cc2O[C@@H]1CN(C)C(=O)C1CCC1	none
COc1cccc(S(=O)(=O)N[C@@H]2C=C[C@@H](CC(=O)NCc3ccc(Cl)cc3)O[C@@H]2CO)c1	none (no result: FN deposit inh)
O=C(C[C@H]1CC[C@H]2[C@@H](COC[C@H](O)CN2C(=O)Nc2ccc(Cl)cc2)O1)NCCc1ccncc1	none

Assay outcomes as filed in PubChem BioAssay.
